Measurements gathered from unrelated publications.
Lines come from different studies, so protocols differ.
Cell line: HL-60
Effect on: cell growth or viability

Compound | method | time | IC50 [µM]
O=C(NO)c1ccc(Cn2cnc3c(Nc4cccc([N+](=O)[O-])c4)ncnc32)cc1 | MTT | 72 h | 1.86
N#Cc1ccc(-c2cc(COc3cc(C(F)(F)F)nc4ccccc34)on2)cc1 | MTS | 72 h | 62.2
C=C1C[C@@]23CC[C@H]4[C@@](C)(CCC[C@@]4(C)C(=O)O)[C@@H]2CC[C@@H]1C3 | XTT | 75 h | 155
COc1cc([C@@H]2c3cc4c(cc3[C@@H](O[C@@H]3O[C@@H]5CO[C@@H](C)O[C@H]5[C@H](O)[C@H]3O)[C@H]3COC(=O)[C@H]23)OCO4)cc(OC)c1O | MTS | 72 h | 0.3
O=c1cc(OCc2cc(-c3ccccc3)no2)c2ccccc2o1 | MTS | 72 h | > 100
COc1ccc(Nc2ncnc3c2ncn3Cc2ccc(C(=O)Nc3ccccc3N)cc2)cc1 | MTT | 72 h | 4.12
c1ccc(-c2cc(CNc3cccc4cccnc34)on2)cc1 | MTS | 72 h | 79.6
O=C(NO)c1ccc(Cn2cnc3c(Nc4ccc(F)c(Cl)c4)ncnc32)cc1 | MTT | 72 h | 2.55
O=C(CSc1nc2ccccc2s1)N/N=C/c1ccc(OCC(=O)Nc2cccc(Cl)c2)cc1 | MTS | 72 h | > 100
O=c1cc(OCc2cc(-c3ccc(C(F)(F)F)cc3)no2)c2ccccc2o1 | MTS | 72 h | > 100
O=C(CSc1nc2ccccc2s1)N/N=C/c1ccc(OCC(=O)Nc2cccc([N+](=O)[O-])c2)cc1 | MTS | 72 h | > 100
COc1ccc(Nc2ncnc3c2ncn3Cc2ccc(C(=O)NO)cc2)cc1 | MTT | 72 h | 1.98
